Measured values taken from ChEMBL document CHEMBL1137478, “Optimization of triarylimidazoles for Tie2: influence of conformation on potency” (Bioorg Med Chem Lett, 2007).

Assays:
Angiopoietin-1 receptor [1] = target: T1, Angiopoietin-1 receptor (Homo sapiens, UniProt Q02763); test: Inhibition of Tie2
Angiopoietin-1 receptor [2] = target: T1, Angiopoietin-1 receptor; test: Inhibition of Tie2 at 10 uM
TGF-beta receptor type-1 = target: T2, TGF-beta receptor type-1 (Homo sapiens, UniProt P36897)
T2 sequence (P36897 whole entry): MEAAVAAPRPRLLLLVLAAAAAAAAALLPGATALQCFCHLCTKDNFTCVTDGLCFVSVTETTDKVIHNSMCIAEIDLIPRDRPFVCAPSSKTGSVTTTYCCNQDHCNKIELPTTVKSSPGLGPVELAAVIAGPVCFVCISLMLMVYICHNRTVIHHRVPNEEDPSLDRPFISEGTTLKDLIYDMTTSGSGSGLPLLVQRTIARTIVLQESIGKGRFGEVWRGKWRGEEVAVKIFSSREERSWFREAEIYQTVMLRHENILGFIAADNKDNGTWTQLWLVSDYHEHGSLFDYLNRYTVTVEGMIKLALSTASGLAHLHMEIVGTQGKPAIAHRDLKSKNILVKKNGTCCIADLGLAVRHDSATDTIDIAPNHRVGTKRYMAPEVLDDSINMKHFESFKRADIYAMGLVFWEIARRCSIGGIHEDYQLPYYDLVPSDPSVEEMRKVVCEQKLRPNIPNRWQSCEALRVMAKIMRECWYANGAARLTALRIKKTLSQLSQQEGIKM

[3] = target: Tyrosine-protein kinase ABL1 (Homo sapiens, UniProt P00519); test: Inhibition of Abl kinase
[4] = target: Platelet-derived growth factor receptor alpha (Homo sapiens, UniProt P16234); test: Inhibition of PDGFRalpha
[5] = target: Fibroblast growth factor receptor 1 (Homo sapiens, UniProt P11362); test: Inhibition of FGFR1
[6] = target: RAC-alpha serine/threonine-protein kinase (Homo sapiens, UniProt P31749); test: Inhibition of AKT1
[7] = target: Mast/stem cell growth factor receptor Kit (Homo sapiens, UniProt P10721); test: Inhibition of KIT
[8] = target: Insulin-like growth factor 1 receptor (Homo sapiens, UniProt P08069); test: Inhibition of IGFR1
[9] = target: Protein kinase C beta type (Homo sapiens, UniProt P05771); test: Inhibition of PKCbeta1
[10] = target: Macrophage colony-stimulating factor 1 receptor (Homo sapiens, UniProt P07333)
Mus musculus [11] = test: Inhibition of bFGF-stimulated angiogenesis in Matrigel mouse model at 50 mg/kg, po after 6 days; format: functional; details: 144 h
Method in brief: (§1)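 Mice bear Matrigel plugs in which angiogenesis is driven by bFGF; compound given as two doses. Control groups are untreated bFGF mice and mice without bFGF. Animals are killed after 6 days, and the heme content of the Matrigel plug is measured as the angiogenesis read-out.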

[12] = target: T3, Receptor-type tyrosine-protein kinase FLT3 (Homo sapiens, UniProt P36888); test: Inhibition of FLT3
T3 sequence (P36888 whole entry): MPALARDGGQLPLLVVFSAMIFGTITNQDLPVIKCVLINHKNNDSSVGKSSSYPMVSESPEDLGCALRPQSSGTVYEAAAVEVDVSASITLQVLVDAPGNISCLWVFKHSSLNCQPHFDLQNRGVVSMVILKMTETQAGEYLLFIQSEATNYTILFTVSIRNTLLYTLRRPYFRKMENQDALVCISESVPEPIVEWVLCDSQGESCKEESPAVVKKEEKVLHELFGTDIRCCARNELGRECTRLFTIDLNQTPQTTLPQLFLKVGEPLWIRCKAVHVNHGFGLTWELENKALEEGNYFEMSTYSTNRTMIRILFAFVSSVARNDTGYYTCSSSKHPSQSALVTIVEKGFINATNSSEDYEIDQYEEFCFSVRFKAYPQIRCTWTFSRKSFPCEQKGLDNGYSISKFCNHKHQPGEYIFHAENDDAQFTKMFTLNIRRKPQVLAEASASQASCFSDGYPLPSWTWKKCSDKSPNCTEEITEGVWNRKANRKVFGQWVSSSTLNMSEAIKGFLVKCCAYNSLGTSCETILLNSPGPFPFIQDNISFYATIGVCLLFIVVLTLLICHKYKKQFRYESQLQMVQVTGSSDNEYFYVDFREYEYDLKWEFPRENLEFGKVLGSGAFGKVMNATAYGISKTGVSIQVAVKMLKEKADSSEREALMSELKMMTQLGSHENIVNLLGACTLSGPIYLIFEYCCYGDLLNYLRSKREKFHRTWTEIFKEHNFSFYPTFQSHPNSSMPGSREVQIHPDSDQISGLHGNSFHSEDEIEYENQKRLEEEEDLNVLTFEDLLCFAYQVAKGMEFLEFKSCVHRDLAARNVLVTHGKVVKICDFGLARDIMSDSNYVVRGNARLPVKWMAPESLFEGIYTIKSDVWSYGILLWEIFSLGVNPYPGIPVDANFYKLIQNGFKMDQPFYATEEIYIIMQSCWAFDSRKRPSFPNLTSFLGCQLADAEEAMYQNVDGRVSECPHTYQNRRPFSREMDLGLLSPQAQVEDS

Mus musculus [13] = test: Inhibition of bFGF-stimulated angiogenesis in Matrigel mouse model at 25 mg/kg, po after 6 days; format: functional; details: 144 h; method in brief: as §1
[14] = target: Cyclin-dependent kinase 2 (Homo sapiens, UniProt P24941); test: Inhibition of CDK2
[15] = target: Vascular endothelial growth factor receptor 2 (Homo sapiens, UniProt P35968); test: Inhibition of VEGFR2
[16] = target: Platelet-derived growth factor receptor beta (Homo sapiens, UniProt P09619); test: Inhibition of PDGFRbeta
MAP kinase p38 = MAP kinase p38 (Homo sapiens, UniProt O15264+Q15759+Q16539+P53778); test: Inhibition of mitogen-activated protein kinase p38; format: protein assay
[17] = Inhibition of GSK3; design: species or system Homo sapiens
[18] = target: Hepatocyte growth factor receptor (Homo sapiens, UniProt P08581); test: Inhibition of MET
Insulin receptor = Insulin receptor (Homo sapiens, UniProt P06213); test: Inhibition of INSR

T1 sequence (Q02763 whole entry): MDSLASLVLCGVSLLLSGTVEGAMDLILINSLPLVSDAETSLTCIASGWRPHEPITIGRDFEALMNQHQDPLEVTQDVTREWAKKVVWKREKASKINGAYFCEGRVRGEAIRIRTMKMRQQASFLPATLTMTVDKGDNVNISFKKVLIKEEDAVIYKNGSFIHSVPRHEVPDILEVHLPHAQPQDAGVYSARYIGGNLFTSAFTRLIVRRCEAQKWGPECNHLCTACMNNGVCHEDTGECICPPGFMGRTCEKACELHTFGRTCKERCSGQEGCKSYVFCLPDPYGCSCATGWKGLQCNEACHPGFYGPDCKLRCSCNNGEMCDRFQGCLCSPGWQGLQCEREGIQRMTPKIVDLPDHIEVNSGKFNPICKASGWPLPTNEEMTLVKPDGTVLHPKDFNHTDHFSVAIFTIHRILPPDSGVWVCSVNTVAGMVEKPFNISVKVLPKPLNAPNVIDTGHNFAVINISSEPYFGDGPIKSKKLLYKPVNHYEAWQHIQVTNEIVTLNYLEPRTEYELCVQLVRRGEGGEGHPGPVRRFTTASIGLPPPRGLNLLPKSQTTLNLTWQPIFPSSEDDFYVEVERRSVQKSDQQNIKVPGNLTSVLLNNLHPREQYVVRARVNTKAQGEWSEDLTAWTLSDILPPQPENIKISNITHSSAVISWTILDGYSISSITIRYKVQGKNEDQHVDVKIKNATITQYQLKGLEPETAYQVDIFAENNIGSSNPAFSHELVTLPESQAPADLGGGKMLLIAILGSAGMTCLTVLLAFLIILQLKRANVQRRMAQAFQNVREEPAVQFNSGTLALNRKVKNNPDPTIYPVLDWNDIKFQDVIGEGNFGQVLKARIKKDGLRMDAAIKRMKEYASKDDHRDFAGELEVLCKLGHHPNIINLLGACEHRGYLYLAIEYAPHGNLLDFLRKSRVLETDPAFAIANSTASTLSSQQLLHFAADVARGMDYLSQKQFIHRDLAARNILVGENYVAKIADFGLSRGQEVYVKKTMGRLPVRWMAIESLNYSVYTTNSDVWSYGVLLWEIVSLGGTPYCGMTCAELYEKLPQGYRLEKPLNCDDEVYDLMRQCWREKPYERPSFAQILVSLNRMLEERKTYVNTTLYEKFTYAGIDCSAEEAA
Sequence of Tyrosine-protein kinase ABL1 (P00519 whole entry): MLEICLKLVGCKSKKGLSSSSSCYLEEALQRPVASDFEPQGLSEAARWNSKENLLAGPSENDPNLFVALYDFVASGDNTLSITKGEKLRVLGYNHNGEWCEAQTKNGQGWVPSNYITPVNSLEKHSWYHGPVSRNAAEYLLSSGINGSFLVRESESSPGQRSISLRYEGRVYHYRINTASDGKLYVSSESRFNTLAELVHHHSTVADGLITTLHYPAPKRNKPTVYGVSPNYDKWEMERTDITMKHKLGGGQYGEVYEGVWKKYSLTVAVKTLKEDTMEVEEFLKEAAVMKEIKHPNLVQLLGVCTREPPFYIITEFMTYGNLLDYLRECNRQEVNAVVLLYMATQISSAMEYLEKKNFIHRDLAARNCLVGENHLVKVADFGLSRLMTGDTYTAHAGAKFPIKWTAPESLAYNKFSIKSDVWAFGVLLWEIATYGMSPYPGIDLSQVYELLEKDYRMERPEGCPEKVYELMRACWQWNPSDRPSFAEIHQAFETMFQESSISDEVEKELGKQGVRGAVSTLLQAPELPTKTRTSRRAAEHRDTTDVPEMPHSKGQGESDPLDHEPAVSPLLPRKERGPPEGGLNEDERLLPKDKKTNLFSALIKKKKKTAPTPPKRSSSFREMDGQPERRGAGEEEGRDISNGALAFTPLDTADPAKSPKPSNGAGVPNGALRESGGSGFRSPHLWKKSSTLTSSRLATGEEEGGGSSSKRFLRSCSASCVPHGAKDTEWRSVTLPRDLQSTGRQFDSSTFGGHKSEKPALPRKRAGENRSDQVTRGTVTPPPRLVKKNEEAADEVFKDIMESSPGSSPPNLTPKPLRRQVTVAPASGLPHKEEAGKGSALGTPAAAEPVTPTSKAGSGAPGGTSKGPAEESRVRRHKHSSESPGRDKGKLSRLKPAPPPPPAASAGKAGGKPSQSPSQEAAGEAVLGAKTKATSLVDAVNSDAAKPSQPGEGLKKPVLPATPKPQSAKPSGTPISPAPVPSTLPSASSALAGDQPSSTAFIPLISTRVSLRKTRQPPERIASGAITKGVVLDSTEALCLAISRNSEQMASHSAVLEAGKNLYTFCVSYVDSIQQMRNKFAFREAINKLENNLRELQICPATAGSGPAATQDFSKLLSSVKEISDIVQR
Sequence of Vascular endothelial growth factor receptor 2 (P35968 whole entry): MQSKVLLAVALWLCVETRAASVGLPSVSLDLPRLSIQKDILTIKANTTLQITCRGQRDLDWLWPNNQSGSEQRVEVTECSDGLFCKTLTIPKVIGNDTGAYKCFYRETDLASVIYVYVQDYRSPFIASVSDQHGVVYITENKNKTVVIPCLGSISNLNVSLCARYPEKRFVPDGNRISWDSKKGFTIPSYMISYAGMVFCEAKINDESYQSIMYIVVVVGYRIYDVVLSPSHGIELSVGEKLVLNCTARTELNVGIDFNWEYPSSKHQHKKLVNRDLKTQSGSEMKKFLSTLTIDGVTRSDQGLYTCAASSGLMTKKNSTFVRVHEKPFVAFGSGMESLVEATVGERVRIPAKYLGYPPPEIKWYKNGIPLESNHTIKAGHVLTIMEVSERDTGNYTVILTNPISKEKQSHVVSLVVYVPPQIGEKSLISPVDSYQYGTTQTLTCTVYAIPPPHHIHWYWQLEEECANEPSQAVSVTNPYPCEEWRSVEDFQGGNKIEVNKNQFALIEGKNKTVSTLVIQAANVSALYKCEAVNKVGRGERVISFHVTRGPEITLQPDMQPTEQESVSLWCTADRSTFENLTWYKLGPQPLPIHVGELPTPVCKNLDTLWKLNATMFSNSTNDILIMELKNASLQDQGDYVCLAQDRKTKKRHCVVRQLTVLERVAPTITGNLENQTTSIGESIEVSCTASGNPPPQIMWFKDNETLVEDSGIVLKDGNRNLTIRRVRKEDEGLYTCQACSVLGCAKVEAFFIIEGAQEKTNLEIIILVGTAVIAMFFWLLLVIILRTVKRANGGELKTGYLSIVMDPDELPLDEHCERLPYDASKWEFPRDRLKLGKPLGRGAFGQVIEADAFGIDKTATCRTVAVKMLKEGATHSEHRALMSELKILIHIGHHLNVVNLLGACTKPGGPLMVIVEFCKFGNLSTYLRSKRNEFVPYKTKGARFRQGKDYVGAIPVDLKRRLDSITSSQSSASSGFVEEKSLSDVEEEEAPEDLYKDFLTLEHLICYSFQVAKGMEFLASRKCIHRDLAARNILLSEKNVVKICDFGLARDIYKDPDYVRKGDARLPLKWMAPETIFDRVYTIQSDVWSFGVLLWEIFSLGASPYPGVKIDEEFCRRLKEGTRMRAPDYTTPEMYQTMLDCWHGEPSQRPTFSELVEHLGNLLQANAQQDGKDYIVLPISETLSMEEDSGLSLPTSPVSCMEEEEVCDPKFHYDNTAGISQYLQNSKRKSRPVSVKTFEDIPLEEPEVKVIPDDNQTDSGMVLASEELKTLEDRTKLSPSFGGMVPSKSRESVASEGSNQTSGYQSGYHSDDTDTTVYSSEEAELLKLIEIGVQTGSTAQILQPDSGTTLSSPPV
Sequence of Macrophage colony-stimulating factor 1 receptor (P07333 whole entry): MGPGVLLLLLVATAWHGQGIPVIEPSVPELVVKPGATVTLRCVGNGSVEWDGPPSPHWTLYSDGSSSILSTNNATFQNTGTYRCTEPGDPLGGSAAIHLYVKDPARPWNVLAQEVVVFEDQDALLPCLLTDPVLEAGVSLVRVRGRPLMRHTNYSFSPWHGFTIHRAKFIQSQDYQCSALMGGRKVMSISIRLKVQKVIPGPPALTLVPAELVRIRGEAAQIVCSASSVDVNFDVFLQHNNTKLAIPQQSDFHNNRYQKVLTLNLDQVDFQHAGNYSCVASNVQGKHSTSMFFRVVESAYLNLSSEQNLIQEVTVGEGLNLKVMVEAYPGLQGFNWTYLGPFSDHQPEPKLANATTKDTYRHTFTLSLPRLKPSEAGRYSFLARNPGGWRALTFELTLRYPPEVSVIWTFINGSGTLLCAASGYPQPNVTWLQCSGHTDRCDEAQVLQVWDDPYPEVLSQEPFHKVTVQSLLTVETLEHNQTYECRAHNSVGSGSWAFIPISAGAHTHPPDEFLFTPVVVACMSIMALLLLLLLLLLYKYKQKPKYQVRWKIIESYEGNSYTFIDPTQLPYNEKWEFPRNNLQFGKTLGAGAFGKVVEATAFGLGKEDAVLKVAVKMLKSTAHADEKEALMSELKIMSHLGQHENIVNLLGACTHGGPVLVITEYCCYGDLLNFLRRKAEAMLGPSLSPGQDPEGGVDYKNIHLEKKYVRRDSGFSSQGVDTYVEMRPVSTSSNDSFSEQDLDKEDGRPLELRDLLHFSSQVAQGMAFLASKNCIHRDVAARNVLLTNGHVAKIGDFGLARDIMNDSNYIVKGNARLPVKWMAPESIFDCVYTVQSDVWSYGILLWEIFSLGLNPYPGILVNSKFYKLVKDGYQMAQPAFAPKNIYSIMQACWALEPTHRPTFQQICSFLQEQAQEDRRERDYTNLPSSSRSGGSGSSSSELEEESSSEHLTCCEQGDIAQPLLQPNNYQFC
Sequence of RAC-alpha serine/threonine-protein kinase (P31749 whole entry): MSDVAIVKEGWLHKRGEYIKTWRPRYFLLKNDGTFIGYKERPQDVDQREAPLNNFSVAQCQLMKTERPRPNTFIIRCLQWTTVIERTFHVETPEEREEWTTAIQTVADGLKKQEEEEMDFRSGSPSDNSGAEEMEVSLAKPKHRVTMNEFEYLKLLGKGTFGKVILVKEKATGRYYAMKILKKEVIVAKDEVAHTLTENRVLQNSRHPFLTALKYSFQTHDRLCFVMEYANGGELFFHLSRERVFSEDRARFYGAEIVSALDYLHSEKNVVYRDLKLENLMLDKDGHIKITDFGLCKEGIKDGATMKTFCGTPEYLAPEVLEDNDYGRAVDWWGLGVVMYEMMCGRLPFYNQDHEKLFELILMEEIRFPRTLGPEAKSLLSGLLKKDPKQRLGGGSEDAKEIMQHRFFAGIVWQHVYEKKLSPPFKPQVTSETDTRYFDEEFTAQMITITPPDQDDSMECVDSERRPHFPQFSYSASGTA

| Structure (SMILES) | IC50 (Angiopoietin-1 receptor [1]) | further results |
| --- | --- | --- |
| COc1ccc2cc(-c3nc(-c4ccccc4C(F)(F)F)[nH]c3-c3ccncc3)ccc2c1 | 260 nM |  |
| COc1ccc2cc(-c3nc(-c4ccc([S+](C)[O-])cc4C)[nH]c3-c3ccncc3)ccc2c1 (stereo not given) | 36 nM |  |
| CCc1ccccc1-c1nc(-c2ccc3cc(OC)ccc3c2)c(-c2ccncc2)[nH]1 | 346 nM |  |
| COc1ccc2cc(-c3[nH]c(-c4c(Cl)cccc4Cl)nc3-c3ccncc3)ccc2c1 | 78 nM |  |
| COc1ccc2cc(-c3nc(-c4ccccc4F)[nH]c3-c3ccncc3)ccc2c1 | 1600 nM |  |
| COc1ccc2cc(-c3[nH]c(-c4ccccc4Br)nc3-c3ccncc3)ccc2c1 | 82 nM |  |
| COc1ccc2cc(-c3[nH]c(-c4ccc(SC)cc4C)nc3-c3ccncc3)ccc2c1 | 1300 nM |  |
| COc1ccc2cc(-c3[nH]c(-c4ccc([S+](C)[O-])cc4Cl)nc3-c3ccncc3)ccc2c1 (stereo not given) | 51 nM |  |
| COc1ccc2cc(-c3nc(-c4ccccc4)[nH]c3-c3ccncc3)ccc2c1 |  | inhibition (Angiopoietin-1 receptor [2]): 60% |
| COc1ccc2cc(-c3nc(-c4ccccc4Cl)[nH]c3-c3ccncc3)ccc2c1 | 157 nM |  |
| COc1ccc2cc(-c3c(-c4ccncc4)nc(-c4ccc(SC)cc4C)n3C)ccc2c1 | 335 nM |  |
| COc1ccc2cc(-c3nc(-c4ccc([S@+](C)[O-])cc4C)[nH]c3-c3ccncc3)ccc2c1 | 95 nM |  |
| COc1ccc2cc(-c3[nH]c(-c4ccc(SC)cc4Cl)nc3-c3ccncc3)ccc2c1 | 1500 nM |  |
| COc1ccc2cc(-c3c(-c4ccncc4)nc(-c4ccc([S+](C)[O-])cc4C)n3C)ccc2c1 (stereo not given) | 12 nM | IC50 (TGF-beta receptor type-1): 296 nM; IC50 [3]: > 30000 nM; IC50 [4]: > 30000 nM; IC50 [5]: 9700 nM; IC50 [6]: > 30000 nM; IC50 [7]: > 30000 nM; IC50 [8]: > 30000 nM; IC50 [9]: > 30000 nM; IC50 [10]: 550 nM; inhibition in vivo at 50 mg/kg (Mus musculus [11]): 80%; IC50 [12]: > 30000 nM; inhibition in vivo at 25 mg/kg (Mus musculus [13]): 35%; IC50 [14]: > 30000 nM; IC50 [15]: 1500 nM; IC50 [16]: > 30000 nM; IC50 (MAP kinase p38): 4100 nM; IC50 [17]: > 30000 nM; IC50 [18]: > 30000 nM; IC50 (Insulin receptor): > 30000 nM |
| COc1ccc2cc(-c3[nH]c(-c4ccc(S(C)(=O)=O)cc4Cl)nc3-c3ccncc3)ccc2c1 | 59 nM |  |
| COc1ccc2cc(-c3[nH]c(-c4ccccc4C)nc3-c3ccncc3)ccc2c1 | 387 nM |  |
| COc1ccc2cc(-c3nc(-c4ccccc4C(C)C)[nH]c3-c3ccncc3)ccc2c1 | 836 nM |  |
| COc1ccc2cc(-c3nc(-c4ccc([S@@+](C)[O-])cc4C)[nH]c3-c3ccncc3)ccc2c1 | 22 nM |  |
| COc1ccc2cc(-c3c(-c4ccncc4)nc(-c4ccc(S(C)(=O)=O)cc4C)n3C)ccc2c1 | 114 nM |  |
| COc1ccc2cc(-c3[nH]c(-c4ccc(S(C)(=O)=O)cc4C)nc3-c3ccncc3)ccc2c1 | 40 nM |  |
| COc1ccc2cc(-c3nc(-c4ccc(S(C)(=O)=O)cc4)[nH]c3-c3ccncc3)ccc2c1 | 250 nM |  |
